Reference: ChEMBL document CHEMBL1156630, “Investigations on the 4-quinolone-3-carboxylic acid motif. 2. Synthesis and structure-activity relationship of potent and selective cannabinoid-2 receptor agonists endowed with analgesic activity in vivo” (J Med Chem, 2008)
The source made the active and inactive calls. The rule behind the calls is not given here.

Legend:
Cannabinoid receptor 1 = Cannabinoid receptor 1 (Homo sapiens, UniProt P21554); assay: biochemical; format: cell-based, HEK293
Cannabinoid receptor 2 = Cannabinoid receptor 2 (Homo sapiens, UniProt P34972); assay: Displacement of [3H]CP-55940 from human CB2 receptor expressed in HEK293 cells; format: cell-based
Homo sapiens = species on record: Homo sapiens; assay: Selectivity for human CB2 receptor over human CB1 receptor
Outline: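 Ratio Ki(CB1)/Ki(CB2) from radioligand displacement on HEK-cell membranes expressing human CB1 or CB2. Ki derived from IC50 via Cheng-Prusoff. Final DMSO below 0.1%.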

Mus musculus [1] = assay: Analgesic activity in mouse assessed as inhibition of formalin-induced nociceptive response at 3 mg/kg, ip; format: functional, organism-based; set-up: dose 3 mg/kg
Outline: (§1)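 Mice, 8-10 per group, randomly assigned; 1.25% formalin into dorsal hind paw. Drug given ip in 10% DMSO/0.9% NaCl 15 min before formalin; AM630 3 mg/kg ip given 5 min before compound. Licking, lifting, flinching, shaking and favoring timed in 5-min bins over 60 min; second phase 15-60 min. Two-way ANOVA with Bonferroni.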

Mus musculus [2] = assay: Analgesic activity in mouse assessed as inhibition of formalin-induced nociceptive response at 3 mg/kg, ip in presence of AM630; format: functional, organism-based; set-up: dose 3 mg/kg
Outline: as §1

Sequence of Cannabinoid receptor 1 (P21554 whole entry): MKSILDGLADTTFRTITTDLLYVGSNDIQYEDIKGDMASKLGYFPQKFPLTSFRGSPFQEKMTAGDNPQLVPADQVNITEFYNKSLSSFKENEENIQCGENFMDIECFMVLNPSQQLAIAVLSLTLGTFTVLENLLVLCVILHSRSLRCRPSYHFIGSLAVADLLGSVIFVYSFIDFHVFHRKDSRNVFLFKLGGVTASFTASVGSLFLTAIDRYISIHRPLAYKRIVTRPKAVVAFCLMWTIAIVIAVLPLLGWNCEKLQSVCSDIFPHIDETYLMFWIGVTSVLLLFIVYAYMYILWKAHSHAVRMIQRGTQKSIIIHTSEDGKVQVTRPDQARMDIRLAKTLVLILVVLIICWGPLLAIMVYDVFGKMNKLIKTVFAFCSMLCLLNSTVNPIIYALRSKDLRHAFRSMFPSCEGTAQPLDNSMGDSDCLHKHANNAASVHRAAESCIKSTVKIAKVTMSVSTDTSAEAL
Sequence of Cannabinoid receptor 2 (P34972 whole entry): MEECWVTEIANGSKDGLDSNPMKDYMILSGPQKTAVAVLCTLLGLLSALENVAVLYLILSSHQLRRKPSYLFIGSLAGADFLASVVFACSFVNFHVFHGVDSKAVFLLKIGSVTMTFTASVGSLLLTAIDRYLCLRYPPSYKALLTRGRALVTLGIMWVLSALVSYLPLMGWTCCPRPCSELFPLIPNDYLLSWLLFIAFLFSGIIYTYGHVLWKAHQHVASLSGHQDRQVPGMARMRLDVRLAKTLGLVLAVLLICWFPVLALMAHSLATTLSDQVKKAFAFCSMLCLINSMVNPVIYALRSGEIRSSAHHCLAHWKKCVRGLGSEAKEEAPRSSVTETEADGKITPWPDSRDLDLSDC

Row | Compound | Ki (Cannabinoid receptor 1) | Ki (Cannabinoid receptor 2) | Ratio Ki (Homo sapiens) | Activity (Mus musculus [1]) | Activity (Mus musculus [2])
1 | CCCCCn1cc(C(=O)NC23CC4CC(CC(C4)C2)C3)c(=O)c2ccc(Cl)c(C)c21 | > 10000 nM | 25.5 nM | > 393 |  | 
2 | CCCCCn1cc(C(=O)NC23CC4CC(CC(C4)C2)C3)c(=O)c2ccccc21 | 42.1 nM | 4.7 nM | 9 |  | 
3 | C=CCCn1cc(C(=O)NC23CC4CC(CC(C4)C2)C3)c(=O)c2cc(Br)ccc21 | 2680 nM | 23.8 nM | 113 |  | 
4 | CCCCCn1cc(C(=O)NC23CC4CC(CC(C4)C2)C3)c(=O)c2cc(Sc3ccccc3)ccc21 | 640 nM | 3.4 nM | 189 |  | 
5 | CCCCCn1cc(C(=O)N[C@H](C)c2ccccc2)c(=O)c2ccc(N3CCCC3)cc21 | 160 nM | 17.1 nM | 9.4 |  | 
6 | CCCCCn1cc(C(=O)NC23CC4CC(CC(C4)C2)C3)c(=O)c2cc(Br)ccc21 | 996 nM | 14.3 nM | 69.4 |  | 
7 | C=CCCCn1cc(C(=O)NC23CC4CC(CC(C4)C2)C3)c(=O)c2cc(Br)ccc21 | 696 nM | 9.4 nM | 74.4 |  | 
8 | CCCCCn1cc(C(=O)NC23CC4CC(CC(C4)C2)C3)c(=O)c2ccc(S(=O)(=O)c3ccccc3)cc21 | 6.1 nM | 0.9 nM |  |  | 
9 | CCCCCn1cc(C(=O)NC23CC4CC(CC(C4)C2)C3)c(=O)c2cc(/C=C/c3ccc(OC)cc3)ccc21 | 2630 nM | 55.9 nM | 47 |  | 
10 | CCCCCn1cc(C(=O)NC23CC4CC(CC(C4)C2)C3)c(=O)c2ccc([S+]([O-])c3ccccc3)cc21 (stereo unspecified) | 28 nM | 3.5 nM | 8 |  | 
11 | CCCCCn1cc(C(=O)N[C@H](C)c2ccccc2)c(=O)c2ccc(F)cc21 | 14.3 nM | 10.7 nM | 1.3 |  | 
12 | CCCCCn1cc(C(=O)NC23CC4CC(CC(C4)C2)C3)c(=O)c2cc(F)c(-n3cccc3)cc21 | 140 nM | 3.6 nM | 38.8 |  | 
13 | CCCCCn1cc(C(=O)NC23CC4CC(CC(C4)C2)C3)c(=O)c2cc(Oc3ccc(F)c(Cl)c3)ccc21 | 739 nM | 16.1 nM | 46 |  | 
14 | CCCCCn1cc(C(=O)NC23CC4CC(CC(C4)C2)C3)c(=O)c2ccc(F)cc21 | 30.5 nM | 0.8 nM | 38.1 |  | 
15 | CCCCCn1cc(C(=O)NC23CC4CC(CC(C4)C2)C3)c(=O)c2c(OC)ccc(OC)c21 | 2100 nM | 52.6 nM | 39.9 |  | 
16 | CCCCCn1cc(C(=O)NC23CC4CC(CC(C4)C2)C3)c(=O)c2cc(C(F)(F)F)ccc21 | 2520 nM | 11.6 nM | 217 |  | 
17 | CCCCCn1cc(C(=O)NC23CC4CC(CC(C4)C2)C3)c(=O)c2ccc(Sc3ccccc3)cc21 | 5.3 nM | 1.6 nM | 3.3 |  | 
18 | CCCCCn1cc(C(=O)NC23CC4CC(CC(C4)C2)C3)c(=O)c2cc(-c3ccccc3)ccc21 | > 10000 nM | 3.8 nM | > 2670 |  | 
19 | CCCCCn1cc(C(=O)NC23CC4CC(CC(C4)C2)C3)c(=O)c2cc(C(C)C)ccc21 |  |  |  | Active | inactive
20 | C=CCn1cc(C(=O)NC23CC4CC(CC(C4)C2)C3)c(=O)c2c(OC)ccc(OC)c21 | > 10000 nM | 9.2 nM | > 1090 |  | 
21 | CCCCCn1cc(C(=O)N[C@H](C)c2ccccc2)c(=O)c2ccc(OCC)cc21 | 29.7 nM | 24.2 nM | 1.2 |  | 
